High-throughput results from PubChem BioAssay.
Shown are actives, neighbours in structure and some others; about 3.7% of the full set was active somewhere.
KCNK3 inh = human KCNK3 channel inhibition, primary screen; O14649; CHO-KCNK3 thallium flux, FluxOR fluorescence; stronger effect = lower value; B-score at 10 µM; actives 0.84% (n = 340,000); AID 602410;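 active = B-score under library mean minus 4 SD, starting fluorescence ratio at most library mean plus 5 SD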;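 also: more negative B-score means stronger inhibition of thallium flux through KCNK3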
KCNK9 block = human KCNK9 channel inhibition | B-score at 10 µM | actives 1.2% (n = 310,000) | HEK293 KCNK9, FluxOR thallium flux fluorescence; stronger effect = lower value | AID 488922;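 active = ratio B-score over 3 SD below the library mean, with starting fluorescence within 5 SD of its mean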;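 also: negative B-score means less thallium flux so channel inhibition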
Target sequence (Q9NPC2 whole entry, looked up): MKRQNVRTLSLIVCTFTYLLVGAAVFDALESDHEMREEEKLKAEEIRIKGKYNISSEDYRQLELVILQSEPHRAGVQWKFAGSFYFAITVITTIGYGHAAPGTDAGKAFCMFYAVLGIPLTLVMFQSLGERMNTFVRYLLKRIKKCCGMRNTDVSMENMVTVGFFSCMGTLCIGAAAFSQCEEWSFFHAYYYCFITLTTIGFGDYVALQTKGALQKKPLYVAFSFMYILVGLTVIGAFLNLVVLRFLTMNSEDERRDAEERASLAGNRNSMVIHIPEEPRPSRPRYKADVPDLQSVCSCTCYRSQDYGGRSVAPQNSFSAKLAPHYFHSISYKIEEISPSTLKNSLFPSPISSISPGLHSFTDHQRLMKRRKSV
KCNQ1 inh = human KCNQ1 channel inhibition. CHO-K1 KCNQ1, FluxOR thallium flux fluorescence; stronger effect = higher value. B-score at 10 µM. actives 1.3% (n = 310,000). AID 2642;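 active = compounds whose thallium flux B-score, printed positive for inhibition, exceeds three library SD while starting fluorescence stays within three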;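 also: channel opened by potassium depolarization with thallium stimulus after 20 min compound exposure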
KCNQ1 pot = potentiators or activators of human KCNQ1 potassium channel; CHO-K1 KCNQ1, thallium flux FluxOR fluorescence; stronger effect = higher value; actives 0.35% (n = 310,000); P51787; B-score at 10 µM; AID 2648;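 active = fluorescence ratio B-score, a plate-corrected score, at least three library SD, with initial intensity B-score within 5 SD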
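assay system = CHO-K1 cells stably expressing KCNQ1 | medium = assay buffer, equal DMSO in all wells | timing = 37 °C overnight plating, 90-min dark dye load, 20-min compound pretreatment | measured by = kinetic FluxOR thallium fluorescence, 10-s 1-Hz baseline, 110-s post-stimulus read | measure = fluorescence change relative to baseline, converted to B score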
hERG rescue = shields human hERG channel from block by proarrhythmic agents; Q12809; CHO-hERG, FluxOR thallium flux, dofetilide IC70 present; activation (rescue from dofetilide block), less the hit threshold, % at 10 µM; actives 0.51% (n = 310,000); AID 1511;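 active = activation above the mean of controls blocked by dofetilide plus 5 SD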;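 also: thallium influx through hERG after potassium depolarization seen as dye fluorescence rise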
Kir21 inh = blocks the mouse Kir2.1 inward-rectifier potassium channel. actives 0.85% (n = 310,000). AID 1672. B-score at 10 µM. P35561. HEK293-Kir2.1, FluxOR thallium flux fluorescence; stronger effect = lower value;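 active = fluorescence ratio B-score at or below minus 3 SD of library scores, with starting-brightness B-score within 2 SD, cut at about -4.2 in these data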;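 also: channel flux triggered by added potassium and thallium sulfate stimulus; B-score of peak minus minimum fluorescence over baseline after thallium stimulus; more negative B-score means stronger Kir2.1 block with less thallium influx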
* = called active by the depositor; i = inactive; . = no result shown.

SMILES	KCNK3 inh	KCNK9 block	KCNQ1 inh	KCNQ1 pot	hERG rescue	Kir21 inh
Clc1ccc(Cc2ccccc2)nn1	i	i	i	i	5.3*	0.17
CC(NC(=O)NC12CC3CC(CC(C3)C1)C2)c1ccc2c(c1)OCO2 (configuration not stated)	i	i	i	i	-17	-1.1
CCCOc1ccc(C(=O)NC2CCSc3ccccc32)cc1 (configuration not stated)	i	i	i	i	-7	0.44
CCN=C1SC(C(=O)Nc2cccc(Br)c2)CC(=O)N1CC (configuration not stated)	i	-7.1*	i	i	-7	0.02
Cc1nc2sccn2c1-c1nc(-c2cc3ccccc3o2)cs1	i	-7.1*	i	i	-9	0
C=C1N(c2cccc(Cl)c2)C(=O)OC1(C)C	i	i	i	i	-2	-0.53
CCOC(=O)c1sc2nccc(N(C)C)c2c1N=CNOCc1c(F)cccc1Cl	i	i	8*	i	-6	0.6
c1ccc(-c2ccccc2OCCCCN2CCCCCC2)cc1	i	i	i	i	-12	-6.6*
Cc1nc(SCC(=O)N2CCOCC2)c2c(C)c(C)sc2n1	i	i	i	i	-4	1
COc1ccc(NC(=O)c2ccc3[nH]c(C)c(C)c3c2)cc1	i	i	i	i	-5	1.2
C=CCSC(=C(C#N)C#N)c1cc2c([nH]1)CCCC2	i	i	8*	i	-14	-0.29
O=C(NC(=S)Nc1nc(-c2ccccc2)cs1)c1cccs1	i	i	i	17*	17*	-0.09
O=C(Cc1ccccc1)Nc1ccccc1Sc1ccccc1	i	i	i	i	-5	-9.2*
O=C(Oc1ccc(/C=N/Nc2ccccc2)cc1)c1ccccc1	i	i	i	i	-13	-4.6*
CN(CCCN1CCCCC1)C(=O)c1cc(COc2ccc(F)cc2F)on1	i	i	i	i	-10	1.8
O=C(Nc1n[nH]c(C(F)(F)F)n1)C1CC1	i	i	i	i	4.7*	-0.67
Cc1nc(CC(C)C)cc(C(=O)N2CCCC(CNS(=O)(=O)c3cccs3)C2)n1 (configuration not stated)	i	i	i	i	-5	1.9
O=C(O)C1CCN(C(=O)CSc2nc3ccccc3s2)CC1	i	i	i	i	-8	-0.96
N#CC1=C(N)N(c2ccccc2)C(c2ccco2)C1(C#N)C#N (configuration not stated)	i	i	i	i	-4	-0.01
CCc1ccc(OCC(=O)Nc2ccncc2)c(Br)c1	i	i	i	i	-8	-0.15
CCc1ccc(NC(=O)CSc2nnc(SCC(=O)Nc3ccc(CC)cc3)n2N)cc1	i	i	i	i	-7	-1.1
Nn1c(Cc2cccc3ccccc23)nnc1SCc1ccccc1	i	i	i	i	-5	-4.6*
Cc1ccc(C(C)NC(=O)c2cccs2)cc1 (configuration not stated)	i	i	i	i	-6	-0.22
CCSc1ccc([C@@H]2[C@H]3C(=O)N(C)C(=O)[C@H]3[C@]3(C(=O)OC)CCCCN23)cc1	i	.	.	.	.	.
Cc1ccc(C2(c3ccc(C)cc3)CC2C(=O)Nc2ccc([N+](=O)[O-])cc2O)cc1 (configuration not stated)	i	i	11*	i	-11	0.68
SMILES	KCNK3 inh	KCNK9 block	KCNQ1 inh	KCNQ1 pot	hERG rescue	Kir21 inh
c1ccc(Nc2scc(-c3ccccc3)[n+]2Cc2ccco2)cc1	i	i	i	i	-14	-0.02
Cc1cc(C)c2sc(N(CCCN(C)C)C(=O)c3ccc(S(=O)(=O)N4CCCc5ccccc54)cc3)nc2c1	i	i	6*	i	-17	-0.94
CC(=O)c1cccc(NC(=O)CC(C)n2ccnc2)c1 (configuration not stated)	i	i	i	i	-5	-2.7
CCOCCN1CCN(c2c(CC)c(C)nc3cc(-c4cc(OC)cc(OC)c4)nn23)CC1	i	-7.2*	i	i	-9	-0.93
Cc1c(C)n(Cc2ccccc2)c2ccc(C(=O)OCCN(C)C)cc12	i	i	i	i	-10	-9.5*
Cc1ccc(C)c(S(=O)(=O)N2CCCCC2CCNC(=O)C(=O)NCc2ccco2)c1 (configuration not stated)	i	i	i	i	-14	0.82
Cc1ccc(S(=O)(=O)N(Cc2n[nH]c(=S)n2-c2ccccc2)c2ccccc2)cc1	i	i	i	i	-15	-0.4
COc1cccc(CC(=S)N2CCOCC2)c1	i	i	i	i	-10	-0.07
CC(Oc1ccccc1)C(=O)N1CCCc2ccccc21 (configuration not stated)	i	i	i	i	-9	-5.5*
COC(=O)N/N=C\c1c(C)nn(-c2ccccc2)c1Cl	i	i	i	i	-9	-1.4
CCc1ccccc1NC(=O)N1C2CCCC1CC(NC(C)=O)C2 (configuration not stated)	i	i	i	i	6.0*	-0.43
Cc1ccc(S(=O)(=O)c2cc(C)cc(S(=O)(=O)Nc3ccc(C(=O)O)cc3)c2C)cc1	i	i	i	i	-8	-0.69
O=C(c1ccc([N+](=O)[O-])cc1)N1CCC(Cc2ccccc2)CC1	i	-7.4*	i	i	-10	0.13
CCC(C)Sc1cccc(-c2nc3ccc(C)cn3c2NCc2ccccc2)c1 (configuration not stated)	i	i	7*	i	-29	0
CN(C)CCCOC(=O)c1ccc(Cl)cc1	i	i	i	i	4.8*	0.37
COC(=O)c1cc(=O)n(-c2ccccc2)c(=Nc2ccccc2)s1	i	i	i	i	-10	-0.55
CCCn1c(Nc2cccc(OC)c2)nc2ccccc21	i	i	i	i	-4	-0.75
Cc1ccccc1NC(=O)C(=O)NNC(=O)COc1ccc2ccccc2c1	i	i	i	49*	29*	-0.02
CC1(C)Oc2ccc3ccc(=O)oc3c2/C(=C/O)C1=O	i	i	i	i	-6	-0.27
CN(CC(=O)Nc1ccccc1Cl)C(=O)COC(=O)C1CCN(c2ccc(C(F)(F)F)cn2)CC1	i	i	i	i	-13	-0.8
O=C(CCNC(=O)c1ccc(Br)cc1)NCc1ccccn1	i	i	i	i	-11	0.61
COc1cccc(NC(=O)C2C3C=CC(C3)C2C(=O)O)c1 (configuration not stated)	i	i	i	i	7.4*	0.95
CN(C)c1ccc(/C=C/c2cc[n+](C)cc2)cc1	i	i	7*	i	-15	-4.6
COc1cccc(CN2CCN(S(=O)(=O)c3ccc(Br)cc3)CC2)c1	-9.7*	i	i	i	-3	-0.46
CC(=O)NC(=S)Nc1ccc(NC(=S)NC(=O)c2cccs2)cc1	i	i	i	i	-2	1.6
